Activity calls are given as the source filed them. No cut-off for these calls is given here. Non-standard residues stand in square brackets, D forms with d. Residues, ends and D or L forms follow the SMILES beside them. dTrp(2-Me) = Cc1[nH]c2ccccc2c1C[C@@H](N)C(=O)O
Key:
MDR1 [1] = assay: Apparent permeability in MDCK cells expressing MDR1 at 10 uM assessed as apical to basolateral side transport; format: ADME, cell-based, Canis lupus familiaris; details: dog
How it was run: (§1)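 MDCK-MDR1 monolayers incubated with compound at 10 µM; permeability measured in both A→B and B→A directions, giving Papp A-B (x10^6 cm/s) and the efflux ratio.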

[2] = Ratio of drug level in homogenized brain to plasma in Han-Wistar rat measured 1 hr after iv bolus then iv infusion by LC-MS/MS method; format: ADME, organism-based; details: read-out: BPR
How it was run: (§2)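 Brain:plasma ratio in homogenized brain 1 h after IV bolus followed by IV infusion. The free ratio used free fractions measured in plasma and brain (brain slice method or brain homogenate).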

[3] = molecular target: Growth hormone secretagogue receptor type 1 (Homo sapiens, UniProt Q92847); assay: Displacement of [125I]human ghrelin from human GHS-R1a expressed in HEK cell membranes after 60 mins by gamma counting method; parameters: species or system HEK293
[4] = Lipophilicity, logD of the compound; format: physicochemical; details: octanol/water
[5] = Cmax in Han-Wistar rat at 2 mg/kg, po by LC-MS/MS method; format: ADME, organism-based; parameters: dose 2 mg/kg, route oral; details: in vivo
How it was run: (§3)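 Oral gavage in male HW rats, beagle dogs or CD-1 mice, vehicle Pluronic F127 in water. EDTA plasma was collected over 24 h and quantified by LC/MS/MS after acetonitrile precipitation. Cmax and bioavailability were obtained by non-compartmental analysis against IV data.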

MDR1 [6] = assay: Efflux ratio in MDCK cells expressing MDR1 at 10 uM; format: ADME, cell-based, Canis lupus familiaris; details: dog; how it was run: as §1
[7] = Ratio of free drug level in homogenized brain to plasma in Han-Wistar rat measured 1 hr after iv bolus then iv infusion by LC-MS/MS method; format: ADME, organism-based; details: read-out: BPR; how it was run: as §2
[8] = Cmax in CD1 mouse at 2 mg/kg, po by LC-MS/MS method; format: ADME, organism-based; parameters: dose 2 mg/kg, route oral; details: in vivo; how it was run: as §3
[9] = Ratio of free drug level in homogenized brain to plasma in CD1 mouse measured 6 hrs after oral dosing by LC-MS/MS method; format: ADME
How it was run: (§4)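 CD-1 mice dosed PO in 1% Pluronic F127. Drug was measured in homogenized brain and in plasma 6 h after dosing and expressed as a brain:plasma ratio. The free ratio used free fraction measured in mouse plasma and rat brain (brain slice or brain homogenate).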

[10] = Ratio of drug level in homogenized brain to plasma in CD1 mouse at 2 mg/kg, po measured after 6 hrs by LC-MS/MS method; format: ADME, organism-based; parameters: dose 2 mg/kg, route oral; details: read-out: BPR; how it was run: as §4
[11] = Ratio of drug level in homogenized brain to plasma in CD1 mouse at 0.9 mg/kg, po measured after 6 hrs by LC-MS/MS method; format: ADME, organism-based; parameters: dose 0.9 mg/kg, route oral; details: read-out: BPR; how it was run: as §4
[12] = Ratio of drug level in homogenized brain to plasma in CD1 mouse at 2.7 mg/kg, po measured after 6 hrs by LC-MS/MS method; format: ADME, organism-based; parameters: dose 2.7 mg/kg, route oral; details: read-out: BPR
How it was run: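 Brain homogenate and plasma drug levels were taken 6 h after oral dosing, and their ratio was reported. Plasma was assayed by LC/MS/MS after acetonitrile protein precipitation.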

Mus musculus [13] = assay: Increase in food intake in po dosed C57Bl6j mouse free feeding model measured in 2 hrs intervals; format: functional, organism-based
How it was run: (§5)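 Male mice (C57Bl6j, GHSr1-/- or wild-type littermates) were acclimatized 3 weeks to reversed light-dark, then individually housed 7 days and grouped (n=10-12) by baseline intake and body weight. Suspensions in 1% Pluronic F127 or vehicle were gavaged at 10 mL/kg about 1 h before dark onset. Pre-weighed food was reweighed at 2, 4, 6 and 24 h.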

[14] = Cmax in beagle dog at 2 mg/kg, po; format: ADME, organism-based, Canis lupus familiaris; parameters: dose 2 mg/kg, route oral; details: in vivo; how it was run: as §3
Mus musculus [15] = assay: Reduction in free feeding level in po dosed C57Bl6j mouse free feeding model measured during 2 to 6 hrs; format: functional, organism-based; how it was run: as §5
[16] = Volume of distribution at steady state in CD1 mouse at 2 mg/kg, iv; format: ADME, organism-based; parameters: dose 2 mg/kg, route intravenous; details: in vivo, read-out: Vdss
How it was run: (§6)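 Male HW rats, beagle dogs or CD-1 mice received an IV bolus in 5% DMSO/95% hydroxypropyl-β-cyclodextrin (30% w/v). EDTA plasma was sampled over 24 h and assayed by LC/MS/MS after acetonitrile protein precipitation. CL and Vss were obtained by non-compartmental analysis.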

[17] = Clearance in Han-Wistar rat at 2 mg/kg, iv; format: ADME, organism-based; parameters: dose 2 mg/kg, route intravenous; details: in vivo; how it was run: as §6
[18] = Clearance in beagle dog at 2 mg/kg, iv; format: ADME, organism-based, Canis lupus familiaris; parameters: dose 2 mg/kg, route intravenous; details: in vivo; how it was run: as §6
[19] = Clearance in CD1 mouse at 2 mg/kg, iv; format: ADME, organism-based; parameters: dose 2 mg/kg, route intravenous; details: in vivo; how it was run: as §6
[20] = Displacement of [125I]human ghrelin from mouse GHS-R1a expressed in HEK cell membranes after 60 mins by gamma counting method; details: hek293
How it was run: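 HEK cell membranes stably overexpressing mouse or rat GHS-R1a (4 µg/well) incubated 60 min at rt with 20 pM [125I]human ghrelin and competing compound. Buffer: 50 mM Tris-HCl, 5 mM MgCl2, 0.01% BSA, pH 7.4, plus 10 µM methyl arachidonyl fluorophosphonate. Stopped by filtration over PEI-soaked GF/C filters with ice-cold washes, then gamma counting. IC50 is the mean of ≥2 independent determinations.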

[21] = Oral bioavailability in Han-Wistar rat at 2 mg/kg; format: ADME, organism-based; details: Han-Wistar, in vivo; how it was run: as §3
[22] = molecular target: Growth hormone secretagogue receptor type 1 (Rattus norvegicus) (UniProt O08725); assay: Displacement of [125I]human ghrelin from rat GHS-R1a expressed in HEK cell membranes after 60 mins by gamma counting method; details: hek293
[23] = Volume of distribution at steady state in Han-Wistar rat at 2 mg/kg, iv; format: ADME, organism-based; parameters: dose 2 mg/kg, route intravenous; details: in vivo, read-out: Vdss; how it was run: as §6
[24] = Oral bioavailability in beagle dog at 2 mg/kg; format: ADME, organism-based, Canis lupus familiaris; details: in vivo; how it was run: as §3
Mus musculus [25] = assay: Reduction in free feeding level in po dosed C57Bl6j mouse free feeding model measured over 24 hrs period; format: functional, organism-based; how it was run: as §5
[26] = Unbound fraction in Han-Wistar rat plasma; format: ADME, cell-free
[27] = Volume of distribution at steady state in beagle dog at 2 mg/kg, iv; format: ADME, organism-based, Canis lupus familiaris; parameters: dose 2 mg/kg, route intravenous; details: in vivo, read-out: Vdss; how it was run: as §6
[28] = Cmax in Han-Wistar rat at 2 mg/kg, po; format: ADME, organism-based; parameters: dose 2 mg/kg, route oral; details: in vivo; how it was run: as §3
Mus musculus [29] = assay: Reduction in free feeding level in po dosed C57Bl6j mouse free feeding model measured during 0 to 2 hrs; format: functional, organism-based; how it was run: as §5
[30] = Unbound fraction in CD1 mouse plasma; format: ADME, cell-free
[31] = Unbound fraction in beagle dog plasma; format: ADME, cell-free, Canis lupus familiaris
[32] = Oral bioavailability in CD1 mouse at 1.3 mg/kg; format: ADME, organism-based; details: in vivo; how it was run: as §3
[33] = Cmax in CD1 mouse at 1.3 mg/kg, po; format: ADME, organism-based; parameters: dose 1.3 mg/kg, route oral; details: in vivo; how it was run: as §3

Growth hormone secretagogue receptor type 1, sequence (Q92847 whole entry): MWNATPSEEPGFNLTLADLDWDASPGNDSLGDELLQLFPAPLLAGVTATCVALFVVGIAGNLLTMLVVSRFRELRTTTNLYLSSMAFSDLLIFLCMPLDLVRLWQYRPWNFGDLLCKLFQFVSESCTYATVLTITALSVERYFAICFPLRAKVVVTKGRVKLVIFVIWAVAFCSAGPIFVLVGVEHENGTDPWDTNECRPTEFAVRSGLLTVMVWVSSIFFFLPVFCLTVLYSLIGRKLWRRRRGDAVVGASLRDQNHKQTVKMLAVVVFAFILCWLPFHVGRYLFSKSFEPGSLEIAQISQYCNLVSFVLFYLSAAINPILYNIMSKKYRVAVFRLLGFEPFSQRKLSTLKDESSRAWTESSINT
Growth hormone secretagogue receptor type 1 (Rattus norvegicus), sequence (O08725 whole entry, looked up): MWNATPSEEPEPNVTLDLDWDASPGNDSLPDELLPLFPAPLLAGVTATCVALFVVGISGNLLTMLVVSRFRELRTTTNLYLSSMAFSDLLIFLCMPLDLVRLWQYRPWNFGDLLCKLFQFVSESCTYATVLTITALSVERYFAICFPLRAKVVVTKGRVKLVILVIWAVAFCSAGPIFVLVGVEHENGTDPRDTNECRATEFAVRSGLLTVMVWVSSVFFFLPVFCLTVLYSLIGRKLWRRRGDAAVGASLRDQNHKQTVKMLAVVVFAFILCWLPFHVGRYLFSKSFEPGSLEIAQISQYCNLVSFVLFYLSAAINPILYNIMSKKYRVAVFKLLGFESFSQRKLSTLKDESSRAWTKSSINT

| SMILES | Papp A→B at 10 µM (MDR1 [1]) | Kp at 1 h [2] | IC50 [3] | logD [4] | Cmax [5] | efflux ratio at 10 µM (MDR1 [6]) | Kp uu at 1 h [7] | Cmax [8] | also measured |
| --- | --- | --- | --- | --- | --- | --- | --- | --- | --- |
| CCOc1ccc(Cl)c(C(=O)NC(=O)Nc2nc3ccc(S(=O)(=O)CCCN4CCN(C)CC4)cc3s2)c1 | 2.8 ×10⁻⁶ cm/s | 0.052 | 0.31 nM | 2.4 | 4200 nM | 5 | 0.52 |  |  |
| Cc1ccnn1-c1ccc(Cl)c(C(=O)NC(=O)Nc2nc3ccc(S(=O)(=O)C4CCN(C)CC4)cc3s2)c1 | 1.1 ×10⁻⁶ cm/s |  | 33 nM | 2.6 |  | 15 |  | 640 nM | Kp uu at 6 h [9]: 0.61; Kp at 6 h [10]: 0.9 |
| CN1CCC(S(=O)(=O)c2ccc3nc(NC(=O)NC(=O)c4cc(N5CCCC5)c(C#N)cc4Cl)sc3c2)CC1 | 3 ×10⁻⁶ cm/s |  | 0.4 nM | 3 |  | 0.47 |  | 840 nM | Kp at 6 h [11]: 0.072; Kp uu at 6 h [9]: 0.38 |
| CN1CCC(S(=O)(=O)c2ccc3nc(NC(=O)NC(=O)c4cc5c(cc4Cl)CCN5C)sc3c2)CC1 | 5.1 ×10⁻⁶ cm/s |  | 7.2 nM | 2.8 |  | 1.2 |  | 3000 nM | Kp at 6 h [12]: 0.15; Kp uu at 6 h [9]: 0.072 |
| Cc1[nH]c2ccccc2c1C[C@@H](NC(=O)[C@@H](N)Cc1c[nH]cn1)C(=O)N[C@@H](C)C(=O)N[C@@H](Cc1c[nH]c2ccccc12)C(=O)N[C@H](Cc1ccccc1)C(=O)N[C@@H](CCCCN)C(N)=O (H-H[dTrp(2-Me)]AW[dF]K-NH2) |  |  |  |  |  |  |  |  | Activity (Mus musculus [13]): Active |
| CCN(CC)CCCS(=O)(=O)c1ccc2nc(NC(=O)NC(=O)c3cc(N4CCOCC4)ccc3Cl)sc2c1 | 3.3 ×10⁻⁶ cm/s | < 0.01 | 2.9 nM | 1.8 | 9400 nM | 5.5 |  |  |  |
| CCc1ccc(Cl)c(C(=O)NC(=O)Nc2nc3ccc(S(=O)(=O)CCCN4CCN(C)CC4)cc3s2)c1 | 1.7 ×10⁻⁶ cm/s | 0.036 | 0.078 nM | 2.9 | 1500 nM | 13 | 0.04 |  |  |
| CN1CCC(S(=O)(=O)c2ccc3nc(NC(=O)NC(=O)c4cc(-n5cccn5)ccc4Cl)sc3c2)CC1 | 3.9 ×10⁻⁶ cm/s |  | 15 nM | 2.5 |  | 2.5 |  | 1500 nM |  |

Now from value to compound, other results behind:

| Papp A→B at 10 µM (MDR1 [1]) | Kp at 1 h [2] | IC50 [3] | logD [4] | Cmax [5] | efflux ratio at 10 µM (MDR1 [6]) | Kp uu at 1 h [7] | Cmax [8] | SMILES | also measured |
| --- | --- | --- | --- | --- | --- | --- | --- | --- | --- |
| 11 ×10⁻⁶ cm/s |  | 0.92 nM | 3.1 |  | 0.05 |  | 5800 nM | CN1CCC(S(=O)(=O)c2ccc3nc(NC(=O)NC(=O)c4cc(N5CCCC5)ccc4Cl)sc3c2)CC1 |  |
| 3.9 ×10⁻⁶ cm/s | 0.049 | 0.57 nM | 2.8 | 300 nM | 0.71 | 0.04 |  | CN1CCN(CCCS(=O)(=O)c2ccc3nc(NC(=O)NC(=O)c4cc5c(ccn5C)cc4Cl)sc3c2)CC1 |  |
| 2 ×10⁻⁶ cm/s | 0.18 | 0.33 nM | 2.9 | 1400 nM | 9.1 | 1.2 |  | CN1CCN(CCCS(=O)(=O)c2ccc3nc(NC(=O)NC(=O)c4cc(C5CC5)ccc4Cl)sc3c2)CC1 |  |
| 0.53 ×10⁻⁶ cm/s | < 0.03 |  | 1.7 | 1200 nM |  |  |  | CN1CCN(CCCS(=O)(=O)c2ccc3nc(NC(=O)NC(=O)c4cc(N5CCOCC5)ccc4Cl)sc3c2)CC1 | Cmax [14]: 11000 nM; Activity (Mus musculus [15]): inactive; Vd [16]: 0.8 L/kg; clearance [17]: 2.6 mL/min/kg; clearance [18]: 0.69 mL/min/kg; clearance [19]: 2.9 mL/min/kg; IC50 [20]: 1.1 nM; bioavailability [21]: 30%; IC50 [22]: 3.4 nM; Vd [23]: 0.9 L/kg; bioavailability [24]: 87%; Activity (Mus musculus [25]): inactive; fraction unbound [26]: 0.0035; Vd [27]: 0.3 L/kg; Cmax [28]: 580 nM; Activity (Mus musculus [29]): Active; fraction unbound [30]: 0.006; fraction unbound [31]: 0.0078; bioavailability [32]: 50%; Cmax [33]: 1300 nM |
